The full list was thinned out, with hits kept by preference.
T cruzi intra – intracellular Trypanosoma cruzi inhibition. 22,000 tested, 4.9% active. intracellular Trypanosoma cruzi in host cells, plate reader. activity score (inhibition), % at 5.01 µM; in the data active = activity score above about 55%;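 also: parasites and compound incubated about four days before reading; 0% = median of neutral control wells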
INS-1E ATP HTS – preserves ATP levels in cytokine-treated INS-1E cells; INS-1E cytokine-induced death, ATP luminescence, 48 h; normalised: neutral wells 0, positive control 100; protection from cytokine-induced ATP loss, % at 10 µM; 20,000 tested, 0.1% active; AID 488910;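 active = mean replicate protection from cytokine-induced ATP loss at least 50% and at least 75% of replicates each reaching 50%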
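Material: INS-1E rat cells; Quantity: 8000 cells/well; Buffer or medium: phenol-red-free RPMI with 5% fetal bovine serum; Probe or stimulus: cytokine cocktail of IFN-γ, TNF-α and IL-1β; Compound dosing: single test concentration per compound, delivered by pin transfer; Incubation: 48 h co-treatment, 10 min post-lysis read; Signal: CellTiter-Glo luminescence.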
A1 apoptosis 2 – compounds inhibiting A1, read as caspase activation; caspase activation, % (no concentration beside the values); 24,000 tested, under 10 active; MEF A1-2A-BIM cells, caspase-Glo luminescence, 3 h; percent of clofoctol response, DMSO zero; in the data active = caspase activation above about 5.9%
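Test system – A1-2A-BIM-expressing MEF cells · Input – 2500 cells/well · Medium – RPMI-1640 growth medium with 10% FBS · Compound dosing – 50 nL pinned compound · Timing – 3 h compound exposure at 37 °C · Technique – Caspase-Glo luminescence (DEVD substrate) · Evaluation – Caspase-3/7 activity from luminescence increase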
Numbers without * were called inactive; ? = inconclusive; . = not tested or not shown.

SMILES | T cruzi intra | INS-1E ATP HTS | A1 apoptosis 2
COC(=O)CCCCCCC(=O)N/N=C/c1ccc(Br)cc1 | -13 | 27 | 1
CCCCCCC/C=N/NC(=O)c1ccccc1O | -10 | -2 | 0
O=C(CCCCCC(=O)N/N=C/c1ccoc1)NO | . | . | 0
C[C@H](CO)N1C[C@H](C)[C@H](CN(C)S(=O)(=O)c2ccc(Cl)cc2)Oc2c(NC(=O)CCCCCC(=O)Nc3ccccc3N)cccc2C1=O | 74* | 10 | 1
C[C@H](CO)N1C[C@H](C)[C@H](CN(C)S(=O)(=O)c2ccccc2)Oc2ncc(-c3cc4ccccc4o3)cc2C1=O | 62* | . | 0
C[C@H]1CN([C@@H](C)CO)C(=O)Cc2cc(NS(=O)(=O)c3ccc(F)cc3)ccc2O[C@@H]1CN(C)S(=O)(=O)c1ccc(Cl)cc1 | 3 | 8 | 1
CN(C)CCCOc1ccc(/C=N/NC(=O)c2ccc(C(=O)NO)cc2)cc1 | . | . | 0
O=C(N/N=C/c1ccc(S(=O)(=O)O)o1)c1ccccc1O | 0 | -37 | .
C[C@@H]1CN([C@H](C)CO)C(=O)c2cccc(NC(=O)Nc3ccc(C(F)(F)F)cc3)c2O[C@@H]1CN(C)CC1CC1 | -39 | -9 | 0
COc1ccc(CN(C)C[C@H]2Oc3ccc(NC(=O)Nc4ccc(C(F)(F)F)cc4)cc3CC(=O)N([C@H](C)CO)C[C@H]2C)cc1 | 74* | -14 | 1
OCc1ccc(COc2ccc3ccncc3c2)cc1 | . | . | -2
CC(C)NC(=O)Nc1ccc2c(c1)CC(=O)N([C@H](C)CO)C[C@H](C)[C@H](CN(C)Cc1ccc(-c3ccccc3)cc1)O2 | 67* | -21 | 0
C[C@H](CO)N1C[C@H](C)[C@H](CN(C)Cc2ccc(Cl)c(Cl)c2)Oc2ccc(NC(=O)Nc3cccc4ccccc34)cc2CC1=O | 68* | -5 | 2
Cc1ccc(S(=O)(=O)N(C)C[C@H]2Oc3c(NC(=O)Nc4ccc(C(F)(F)F)cc4)cccc3C(=O)N([C@H](C)CO)C[C@H]2C)cc1 | 38 | -36 | .
O=C(CCCCC(=O)N/N=C/c1ccc(I)cc1)NO | 25 | 37 | -1
C[C@H]1CN([C@@H](C)CO)C(=O)Cc2cc(N(C)C)ccc2O[C@@H]1CN(C)Cc1ccc(C(=O)Nc2ccccc2N)cc1 | 70* | 6 | .
C[C@H]1CN([C@@H](C)CO)C(=O)CCCn2nncc2CO[C@@H]1CN(C)S(=O)(=O)c1ccc(-c2ccccc2)cc1 | 84* | . | .
C[C@H](CO)N1C[C@H](C)[C@@H](CN(C)S(=O)(=O)c2cccs2)OCCCC[C@H](C)Oc2ccc(NC(=O)Nc3ccc(C(F)(F)F)cc3)cc2C1=O | . | . | -1
O=C(CCCCCCC(=O)N/N=C/c1cccnc1Br)NO | . | . | 1
C[C@H](CO)N1C[C@H](C)[C@@H](CN(C)Cc2ccc(C(=O)Nc3ccccc3N)cc2)Oc2ccc(NC(=O)Nc3ccc(F)cc3)cc2CC1=O | . | . | 0
C[C@H](CO)N1C[C@H](C)[C@H](CN(C)Cc2ccc(Cl)c(Cl)c2)Oc2c(NC(=O)c3ccc(-c4nccs4)cc3)cccc2C1=O | 60* | -41 | .
Cc1ccc(S(=O)(=O)Nc2ccc3c(c2)C(=O)N([C@H](C)CO)C[C@@H](C)[C@@H](CN(C)Cc2ccc4c(c2)OCO4)O3)cc1 | 8 | -4 | -1
C[C@H](CO)N1C[C@H](C)[C@@H](CN(C)S(=O)(=O)c2cn(C)cn2)Oc2c(cccc2N(C)C)C1=O | 59* | 6 | -1
O=C(O)CCCCCC(=O)N/N=C/c1ccc[nH]1 | -2 | 10 | .
C[C@H]1CN([C@@H](C)CO)C(=O)c2cccc(NC(=O)C3CCCCC3)c2O[C@@H]1CN(C)S(=O)(=O)c1ccccc1 | 5 | 2 | .
SMILES | T cruzi intra | INS-1E ATP HTS | A1 apoptosis 2
COC(=O)CCCCCCC(=O)N/N=C/c1c(CO)cnc(C)c1O | -2 | 36 | -1
C[C@@H]1CCCCO[C@H](CN(C)C(=O)C2CCCCC2)[C@@H](C)CN([C@H](C)CO)C(=O)c2cc(NC(=O)Nc3ccc(C(F)(F)F)cc3)ccc2O1 | 61* | -21 | -1
C[C@H]1CN([C@@H](C)CO)C(=O)c2cccc(NC(=O)c3ccncc3)c2O[C@@H]1CN(C)Cc1ccc(-c2ccccc2)cc1 | 79* | -16 | .
O=C(N/N=C/c1ccc(O)cc1Br)c1ccccn1 | -7 | 12 | -12
COc1ccc(CN(C)C[C@@H]2OCCCC[C@@H](C)Oc3ccc(NC(=O)Nc4ccc(C(F)(F)F)cc4)cc3C(=O)N([C@H](C)CO)C[C@@H]2C)cc1 | 63* | -32 | .
C[C@H](CO)N1C[C@H](C)[C@@H](CN(C)Cc2ccccc2)Oc2ccc(NC(=O)Nc3cccc4ccccc34)cc2CC1=O | . | . | 0
C[C@@H]1CN([C@@H](C)CO)C(=O)c2cc(NS(=O)(=O)c3ccc(F)cc3)ccc2O[C@@H]1CN(C)Cc1ccc(C(F)(F)F)cc1 | ? | -31 | -1
C[C@H]1CN([C@@H](C)CO)C(=O)Cc2cc(NC(=O)c3ccncc3)ccc2O[C@@H]1CN(C)Cc1ccc(C(=O)Nc2ccccc2N)cc1 | 32 | 10 | 0
O=C(NO)c1ccc(C(=O)N/N=C/c2ccc(F)c(Oc3ccccc3)c2)cc1 | 0 | 14 | 0
COc1ccc(C#Cc2ccc3c(c2)[C@]2(C(=O)N3)[C@H](c3ccc(O)cc3)N3[C@H](c4ccccc4)[C@H](c4ccccc4)OC(=O)[C@H]3[C@@H]2C(=O)N2CCN(c3ncccn3)CC2)cc1 | . | . | 0
O=C(N/N=C/c1cccc(Oc2ccccc2)c1)c1ccccc1O | -15 | -9 | -6
C=CC[C@@]1(C(=O)N(C)C)N=C(c2ccc(OCCCO)cc2)O[C@@H]1c1ccccc1 | . | . | 0
C[C@H](CO)N1C[C@H](C)[C@H](CN(C)Cc2ccc(Oc3ccccc3)cc2)Oc2c(NC(=O)C3CCOCC3)cccc2C1=O | 7 | -9 | 0
C[C@H](CO)N1C[C@H](C)[C@H](CN(C)C(=O)Nc2cccc3ccccc23)Oc2ncc(-c3cc4ccccc4o3)cc2C1=O | 71* | . | 1
C[C@@H]1CN([C@@H](C)CO)C(=O)Cc2cc(NS(=O)(=O)c3cccs3)ccc2O[C@@H]1CN(C)Cc1ccc(Oc2ccccc2)cc1 | 63* | -20 | .
C[C@H](CO)N1C[C@H](C)[C@@H](CN(C)CC2CC2)Oc2c(NC(=O)CCCCCC(=O)Nc3ccccc3N)cccc2C1=O | 72* | 6 | 0
COc1ccc(COC[C@]23N=C4Sc5ccc([N+](=O)[O-])cc5C(=O)N4[C@H](c4ccccc4O2)[C@H]3CO)cc1 | . | . | 0
C[C@@H]1CN([C@@H](C)CO)C(=O)Cc2cc(NS(=O)(=O)c3ccccc3)ccc2O[C@@H]1CN(C)Cc1ccc(Oc2ccccc2)cc1 | 45 | -20 | 0
C[C@@H]1CN([C@@H](C)CO)C(=O)Cc2cc(NC(=O)Nc3ccc(C(F)(F)F)cc3)ccc2O[C@@H]1CN(C)S(=O)(=O)c1ccc(Cl)cc1 | 81* | -23 | .
C[C@@H]1CN([C@@H](C)CO)C(=O)c2cccc(NC(=O)c3ccncc3)c2O[C@@H]1CN(C)C(=O)Nc1ccc(F)cc1 | -7 | 10 | 1
C[C@@H]1CN([C@H](C)CO)C(=O)Cc2cc(NS(C)(=O)=O)ccc2O[C@@H]1CN(C)Cc1ccc(Cl)c(Cl)c1 | 28 | -13 | .

Bioassay records: PubChem, Broad Institute
